Activity calls are given as the source filed them.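 The calls were made as follows, unless noted: active = fluorescence slope higher than the sample average by over 3 SD (cut at about -0.22 in these data, passing the limit was not always enough); inactive = the rest.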
Tests used:
[1] = inhibitors of TNFa-induced NFkB p65 translocation, primary screen, imaging, HUVEC, MLSMR starter and 10KST1 sets (AID 438;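 active = inhibition above 20% together with a positive visual image hit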;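 also: compound added about 3h40 before a 20 min TNFalpha stimulation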;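 as to inhibition: signal is the nuclear over cytoplasmic p65 intensity ratio per well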); details: HUVEC TNFa-induced p65 nuclear translocation; cell count: measured here: nuclei count (cytotoxicity indicator), at 2.08 µM; inhibition: at 2 µM, stronger effect = higher value, 0% TNFa-plus-vehicle, 100% no-TNFa wells
[2] = inhibitors of mutant huntingtin aggregation, primary screen, imaging, exon1htt(103Q)mCFP cells, high-content imaging (AID 483;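 active = visual image review flags a hit and inhibition of aggregation exceeds 20%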;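 also: compound exposure lasted 3 days before fixation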;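 as to nuclei count: percent of the per-plate median nuclei count of sample wells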); details: exon1htt(103Q)mCFP cell line, aggregate imaging, at 2 µM; inhibition of aggregation: stronger effect = higher value; nuclei count: measured here: cell count, toxicity
[3] = inhibitors of E-selectin induction by TNFa, primary screen, imaging, HUVEC, immunofluorescence, MLSMR starter and 10KST1 sets (AID 487;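 active = visually confirmed hit in the image check and inhibition above 20%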;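 as to inhibition: signal is fraction of cell area covered by stained E-selectin grains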;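 as to nuclei count: 100% = median nuclei count of all wells on the same plate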); details: HUVEC TNFalpha-induced E-selectin immunofluorescence imaging, at 2 µM; inhibition: stronger effect = higher value; nuclei count: measured here: cell number, toxicity
[4] = biological target: Voltage-gated potassium channel subunit beta-2 (Rattus norvegicus) (UniProt P62483); assay: KvBeta enzyme negative modulators, primary screen, biochemical, NADPH fluorescence (AID 622); details: recombinant KvBeta, 4-cyanobenzaldehyde reduction, at 10 µM, stronger effect = higher value;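 also: slope of raw intensity against log time taken from 70 to 1610 s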
Chain of Voltage-gated potassium channel subunit beta-2 (Rattus norvegicus) (P62483 whole entry, looked up): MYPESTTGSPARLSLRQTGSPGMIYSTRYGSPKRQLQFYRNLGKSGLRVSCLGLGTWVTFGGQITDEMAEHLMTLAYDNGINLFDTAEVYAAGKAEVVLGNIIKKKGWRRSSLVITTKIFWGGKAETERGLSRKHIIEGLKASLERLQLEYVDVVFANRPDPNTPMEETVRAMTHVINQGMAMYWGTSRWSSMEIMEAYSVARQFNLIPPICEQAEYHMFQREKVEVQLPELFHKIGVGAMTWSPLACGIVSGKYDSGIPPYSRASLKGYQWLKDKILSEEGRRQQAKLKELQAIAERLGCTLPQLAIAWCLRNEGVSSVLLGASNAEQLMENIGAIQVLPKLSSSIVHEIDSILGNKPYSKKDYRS

[5] = biological target: Voltage-gated potassium channel subunit beta-2 (Rattus norvegicus) (UniProt P62483); assay: KvBeta positive modulators, primary screen, biochemical, NADPH fluorescence (AID 623;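 active = NADPH fluorescence slope more negative than the mean of all samples by about 3 SD, 99.7% confidence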;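 also: fluorescence intensity change per second fitted from 20 to 320 s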); details: Recombinant KvBeta, NADPH fluorescence decrease slope, 10 min; at 10 µM; stronger effect = lower value
[6] = biological target: Muscarinic acetylcholine receptor M4 (Homo sapiens) (UniProt P08173); assay: compounds altering M4/GIRK thallium flux, either direction, primary screen, M4 allosteric agonist project, cell-based, HEK293 M4/GIRK, BTC-AM (AID 625;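 active = fluorescence slope after compound addition differing from the mean of all tested samples at 99.7% confidence, mostly higher but some lower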;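 also: thallium influx through GIRK channels coupled to M4 in HEK293 cells with BTC-AM dye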); details: at 10 µM, actives lie on both sides
Chain of Muscarinic acetylcholine receptor M4 (Homo sapiens) (P08173 whole entry, looked up): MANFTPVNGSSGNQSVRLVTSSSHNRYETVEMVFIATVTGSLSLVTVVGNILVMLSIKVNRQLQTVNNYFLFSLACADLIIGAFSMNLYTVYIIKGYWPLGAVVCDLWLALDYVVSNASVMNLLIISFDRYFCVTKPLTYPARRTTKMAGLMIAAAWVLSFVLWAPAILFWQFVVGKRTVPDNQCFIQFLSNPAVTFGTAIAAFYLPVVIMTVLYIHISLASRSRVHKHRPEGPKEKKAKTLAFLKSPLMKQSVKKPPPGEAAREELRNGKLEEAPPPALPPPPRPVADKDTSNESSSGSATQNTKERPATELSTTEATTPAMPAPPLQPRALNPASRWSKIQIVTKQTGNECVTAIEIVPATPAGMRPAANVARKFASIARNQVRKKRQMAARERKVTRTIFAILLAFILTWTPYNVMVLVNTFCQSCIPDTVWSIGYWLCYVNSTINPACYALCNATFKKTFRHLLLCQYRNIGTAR
Procedure, shortened: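 assay system = HEK293 cells with M4 receptor and GIRK channels | medium = pH 7.3 thallium assay buffer | doses = 10 µM final, single point | timing = cells overnight at 37 °C, BTC-AM loading 1 h, reads 2 min total | signal = BTC-AM fluorescence, 1 Hz kinetic reads | read-out = post-addition slope, 15–24 s, of baseline-normalized fluorescence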

[7] = inhibitors of Sendai virus-induced IRF3 signaling, primary screen, TLR/RLR signaling modifier project, cell-based, Sendai virus stimulus, luciferase, 10K MLSCN set (AID 602276;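 active = inhibition at or above 50% at 10 µM; inactive = inhibition below 50%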;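 also: firefly luciferase from ISG56 promoter only with Renilla not read in this screen; 0% = Sendai virus plus DMSO and 100% = medium plus DMSO without virus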); details: HEK293 RL24 IRF3 luciferase reporter, at 10 µM, stronger effect = higher value
[8] = inhibitors of poly I:C-induced TLR3 signaling, primary screen, cell-based, poly I:C stimulus, luciferase, 10K MLSCN set (AID 602277;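 active = inhibition of the reporter signal at or above 50%; inactive = inhibition below 50%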); details: HEK293-TLR3 RL24 IRF3 luciferase reporter, at 10 µM, stronger effect = higher value

Structure (SMILES)	cell count [1]	inhibition [1]	inhibition of aggregation [2]	nuclei count [2] [%]	inhibition [3]	nuclei count [3] [%]	fluorescence slope [4]	NADPH fluorescence slope [5]	fluorescence slope [6]	inhibition [7]	inhibition [8]
COc1ccc(-c2noc(CN3CCC(Cc4ccccc4)CC3)n2)cc1	322	-0.7% (inactive)	-24.1% (inactive)	104	-98.5% (inactive)	123	-0.553 (inactive)	6.3e-06 (inactive)	0.00696 (inactive)	-7.04% (inactive)	-6.07% (inactive)
CCNC(=O)Cn1cnc2c1c(=O)n(C)c(=O)n2C	315	-12.5% (inactive)	4.3% (inactive)	113	7.8% (inactive)	106	-0.617 (inactive)	7.5e-06 (inactive)	0.00466 (inactive)	12.1% (inactive)	14.3% (inactive)
COc1ccccc1CNC(=O)C1CCN(S(=O)(=O)N2CCCCC2)CC1	571	-1.8% (inactive)	4.5% (inactive)	102	-44.6% (inactive)	89.6	-0.426 (inactive)	-3.4e-05 (inactive)	0.00585 (inactive)	14% (inactive)	21.7% (inactive)
CCOc1ccccc1Nc1nc2ccccc2[nH]1	327	1.2% (inactive)	5.9% (inactive)	111	2.9% (inactive)	109	-0.524 (inactive)	-0.000156 (active)	0.00599 (inactive)	-18.9% (inactive)	-39.8% (inactive)
CC(=O)c1c(C)nc(C)nc1NC(=O)Cc1ccccc1	234	-4.4% (inactive)	37.5% (inactive)	79.9	2.9% (inactive)	84.4	-0.566 (inactive)	-4.2e-05 (inactive)	0.00735 (inactive)	12.7% (inactive)	20.5% (inactive)
c1ccc2c(c1)Cn1c-2nc2ccccc21	700	-28.4% (inactive)	5.7% (inactive)	80.7	-26.5% (inactive)	114	-0.349 (inactive)	-6.3e-05 (inactive)	0.00562 (inactive)	-36.1% (inactive)	-131% (inactive)
Brc1ccc2[nH]ncc2c1	364	4.4% (inactive)	8.2% (inactive)	91.4	13.4% (inactive)	77	-0.477 (inactive)	-3.1e-06 (inactive)	0.00572 (inactive)	15.5% (inactive)	22.5% (inactive)
CC1=CC=CC2=NC(=O)CC(C)(C(=O)N(CC(=O)NC(C)C)C3CCCC3)N12 (stereo not drawn)	668	-4.9% (inactive)	-31.9% (inactive)	107	71.9% (active)	102	-0.405 (inactive)	6.3e-05 (inactive)	0.00619 (inactive)	4.96% (inactive)	6.2% (inactive)
Cn1c(NCc2cccc(Br)c2)nc2ccccc21	337	-4.7% (inactive)	3% (inactive)	103	-6.9% (inactive)	139	-0.528 (inactive)	-2.6e-05 (inactive)	0.00491 (inactive)	8.28% (inactive)	14.2% (inactive)
c1ccc(CNC2=NCCC2)nc1	414	-5.7% (inactive)	14.2% (inactive)	65.8	42.6% (inactive)	75.5	-0.586 (inactive)	-2.6e-05 (inactive)	0.00615 (inactive)	1.8% (inactive)	10.1% (inactive)
CCCNS(=O)(=O)c1ccc(OCC(=O)Nc2ccccc2F)cc1	408	8.2% (inactive)	-23% (inactive)	99.5	-57.2% (inactive)	100	-0.557 (inactive)	-2.6e-05 (inactive)	0.00506 (inactive)	19.7% (inactive)	15.2% (inactive)
COC(=O)C1(C)NC(c2ccco2)C2C(=O)N(c3ccc(C)cc3)C(=O)C21 (stereo not drawn)	560	-17.5% (inactive)	-8.7% (inactive)	113	-40.3% (inactive)	114	-0.318 (inactive)	-3.5e-05 (inactive)	0.00521 (inactive)	14.7% (inactive)	17.2% (inactive)
COc1cccc(OCc2nc3c4cnn(-c5ccccc5)c4ncn3n2)c1	418	-6.7% (inactive)	-8.8% (inactive)	104	-118% (inactive)	110	-0.576 (inactive)	1.4e-05 (inactive)	0.00593 (inactive)	8.13% (inactive)	-16.4% (inactive)
Cc1ccc(SCCC(=O)N(C)C)cc1	637	-8.6% (inactive)	10.5% (inactive)	89.8	-143% (inactive)	103	-0.459 (inactive)	-2.6e-05 (inactive)	0.00561 (inactive)	-10.8% (inactive)	-52.8% (inactive)
O=C(O)c1ccccc1C(=O)Nc1ccccc1	476	-6% (inactive)	-8.6% (inactive)	82.7	-88.4% (inactive)	143	-0.5 (inactive)	-0.000287 (inactive)	0.00478 (inactive)	5.22% (inactive)	8.4% (inactive)
Cc1cc(C)c(-c2cc(C(=O)Nc3c(C)n(C)n(-c4ccccc4)c3=O)[nH]n2)c(O)c1	434	1.8% (inactive)	-1.8% (inactive)	111	-51.7% (inactive)	105	-0.585 (inactive)	3.8e-05 (inactive)	0.00571 (inactive)	8.55% (inactive)	101% (active)
CCc1cccc2c(=O)c(C(=O)NCCN3CCOCC3)c[nH]c12	584	8.2% (inactive)	-3.6% (inactive)	110	27.3% (inactive)	91.2	-0.558 (inactive)	-5.3e-05 (inactive)	0.00469 (inactive)	1.65% (inactive)	18.5% (inactive)
CCOc1ccc(N(CC(=O)NCC2CCCO2)S(=O)(=O)c2ccc(OC)c(OC)c2)cc1 (stereo not drawn)	326	3.5% (inactive)	-10.6% (inactive)	107	-47% (inactive)	112	-0.572 (inactive)	-3.5e-05 (inactive)	0.00351 (inactive)	10.6% (inactive)	18.4% (inactive)
CCn1c(=N)n(CC(O)COc2cccc(C)c2)c2ccccc21 (stereo not drawn)	289	-4.7% (inactive)	-15.2% (inactive)	94.9	-9.5% (inactive)	112	-0.517 (inactive)	4.3e-05 (inactive)	0.00395 (inactive)	-0.649% (inactive)	-11.2% (inactive)
COc1cc(C(=O)Nc2cc(Cl)ccc2C)c(-n2cnnn2)cc1OC	715	8.8% (inactive)	15.8% (inactive)	83.5	-62.1% (inactive)	117	-0.474 (inactive)	0.00014 (inactive)	0.00699 (inactive)	13.5% (inactive)	15.4% (inactive)
COC(=O)c1cc(Br)c(=O)n(CCC2=CCCCC2)c1	559	0% (inactive)	-16.7% (inactive)	110	6.3% (inactive)	122	-0.497 (inactive)	9.3e-05 (inactive)	0.00488 (inactive)	-1.92% (inactive)	9.19% (inactive)
O=C(NC1CC2CCC1C2)C1COc2ccccc2O1 (stereo not drawn)	297	-3.7% (inactive)	1.9% (inactive)	89.3	18.8% (inactive)	97.5	-0.46 (inactive)	-3.9e-05 (inactive)	0.00453 (inactive)	0.357% (inactive)	-2.86% (inactive)
O=C1COc2ccc(C(=O)NCc3ccco3)cc2N1	668	-0.8% (inactive)	-4.2% (inactive)	79.6	85.2% (active)	82.3	-0.575 (inactive)	-3.7e-05 (inactive)	0.00601 (inactive)	-3.82% (inactive)	9.4% (inactive)
CN(C)C(=O)CN(c1ccc(F)c(Cl)c1)S(C)(=O)=O	352	-2.1% (inactive)	-0.4% (inactive)	104	5.1% (inactive)	109	-0.56 (inactive)	-8.3e-05 (inactive)	0.00357 (inactive)	1.05% (inactive)	9.43% (inactive)
NC(=O)c1c(-c2ccccc2)oc2ccc(O)cc12	380	-4.7% (inactive)	11.1% (inactive)	103	-104% (inactive)	92.8	-0.532 (inactive)	-1.2e-05 (inactive)	0.00463 (inactive)	-8.7% (inactive)	-13.7% (inactive)
COCCOc1nc2ccccc2nc1C	351	5.2% (inactive)	8.5% (inactive)	87.8	-5.9% (inactive)	104	-0.615 (inactive)	-2.4e-05 (inactive)	0.00668 (inactive)	16.4% (inactive)	2.62% (inactive)
Cc1ccccc1OCCN1C(=O)NC2(CCc3ccccc32)C1=O (stereo not drawn)	414	-18.4% (inactive)	8.4% (inactive)	94.7	8.5% (inactive)	99.4	-0.297 (inactive)	-1.6e-05 (inactive)	0.00542 (inactive)	12% (inactive)	4.56% (inactive)
Cc1nc(C)c(C(=O)Nc2ccc(Oc3ccccc3)cc2)o1	405	0.6% (inactive)	-26.8% (inactive)	105	-128% (inactive)	119	-0.306 (inactive)	-2.3e-05 (inactive)	0.00832 (inactive)	-20.2% (inactive)	-128% (inactive)
